The source of these data is ChEMBL document CHEMBL5338714, “Design, synthesis and biological evaluation of biphenyl-benzamides as potent FtsZ inhibitors” (Eur J Med Chem, 2022).

Broadly, the MIC is the lowest concentration found to suppress growth. As usually defined, the MBC is the lowest tested concentration that kills the bacteria rather than only halting them. A low value points to more potent killing. Usually half-life stands for how long it takes for the measured level to halve.

SMILES strings stand for the structures. ≈ marks a conversion by molar mass, not a printed value.

The test system of data set [1] is Staphylococcus aureus. The data set can be described thus: Antibacterial activity against Staphylococcus aureus ATCC29213 assessed as bacterial growth inhibition incubated for 18 hrs by CLSI based broth microdilution method. In kind it is functional. A digest of the protocol: (§1)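 CLSI broth microdilution. Log-phase bacteria in Mueller Hinton broth added to 2-fold serial dilutions spanning 128 to 0.25 or 2 to 0.004 µg/mL. Incubated aerobically for 18 h at 37 °C, then OD600 read. MIC is the lowest concentration giving ≥90% growth inhibition; three independent assays.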

Data set [2] deals with Staphylococcus aureus. Nature of the data set: Antibacterial activity against Staphylococcus aureus ATCC25923 assessed as bacterial growth inhibition incubated for 18 hrs by CLSI based broth microdilution method. In kind it is functional. The procedure, abridged:
as §1

For data set [3], the system named is Bacillus subtilis. The data set can be described thus: Antibacterial activity against Bacillus subtilis ATCC9372 assessed as bacterial growth inhibition incubated for 18 hrs by CLSI based broth microdilution method. In kind it is functional. The procedure, abridged: as §1
The test system of data set [4] is Bacillus subtilis. The data set can be described thus: Antibacterial activity against Bacillus subtilis BS01 assessed as bacterial growth inhibition incubated for 18 hrs by CLSI based broth microdilution method. In kind it is functional. The procedure, abridged:
as §1

In data set [5] the test system is Bacillus subtilis. The data set can be described thus: Antibacterial activity against Bacillus subtilis MG27 assessed as bacterial growth inhibition incubated for 18 hrs by CLSI based broth microdilution method. The format is functional. A digest of the protocol: as §1
(Dilution methods test growth across graded concentrations, often in twofold steps.)

Data set [6] deals with Bacillus subtilis. The data set can be described thus: Antibacterial activity against Bacillus subtilis 618 assessed as bacterial growth inhibition incubated for 18 hrs by CLSI based broth microdilution method. In kind it is functional. The procedure, abridged: as §1
The subject of data set [7] is Bacillus subtilis. Nature of the data set: Bactericidal activity against Bacillus subtilis ATCC9372 incubated for 24 hrs by broth microdilution method. In kind it is functional. The procedure, abridged:
(§2)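 MBC from the broth microdilution plates (MHB, 2-fold dilutions). After 24 h, 5 µL aliquots from clear wells were plated on LB agar and incubated aerobically 24 h at 37 °C, then colonies counted. MBC = lowest concentration with no colonies.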

For data set [8], the system named is Klebsiella pneumoniae. The data set can be described thus: Antibacterial activity against Klebsiella pneumoniae 14578 assessed as bacterial growth inhibition incubated for 18 hrs by CLSI based broth microdilution method. The format is functional. A digest of the protocol:
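Broth microdilution to CLSI guidelines. Log-phase bacteria grown in Mueller Hinton broth, diluted, then exposed to 2-fold serial dilutions of compound (128 to 0.25 µg/mL or 2 to 0.004 µg/mL). Incubated aerobically 18 h at 37 °C. Growth read as OD600. MIC = lowest concentration giving ≥90% growth inhibition. Three independent assays.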

Data set [9] deals with Staphylococcus aureus. The data set can be described thus: Bactericidal activity against Staphylococcus aureus ATCC25923 incubated for 24 hrs by broth microdilution method. The format is functional. The procedure, abridged:
as §2

For data set [10], the system named is Staphylococcus aureus. Nature of the data set: Induction of resistance in Staphylococcus aureus ATCC29213 assessed as fold increase in MIC at 0.5 times MIC after 18 passages incubated for 24 hrs by resistance development assay. In kind it is functional. The procedure, abridged: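 Serial passage of S. aureus ATCC29213. Initial MIC was found by broth microdilution. Bacteria from the 0.5 × MIC tubes (duplicate) were diluted to about 5 × 10^5 CFU/mL and re-exposed to compound for 24 h at 35 °C, then fold increase in MIC was determined. Repeated for 18 passages, with norfloxacin as comparator.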

Data set [11] in a line: Metabolic stability in mouse liver microsomes assessed as intrinsic clearance preincubated for 5 mins followed by NADPH addition measured upto 45 mins by LC/MS analysis. The following applies: time < 50 min, read-out: CLH. The format is ADME, Microsome. A digest of the protocol: (§3)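 Liver microsomes at 0.75 mg/mL final protein, with test article and NADPH regeneration system (6 mM) in 100 mM phosphate buffer, pH 7.4. Preincubated 5 min at 37 °C, then started with NADPH. Quenched with acetonitrile containing internal standard at 5, 15, 30 and 45 min, centrifuged, and percent remaining measured by LC/MS. Ketanserin served as reference.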
(Liver microsomes are vesicles of endoplasmic reticulum, rich in cytochrome P450 enzymes.)

Data set [12] in a line: Metabolic stability in mouse liver microsomes assessed as half life preincubated for 5 mins followed by NADPH addition measured upto 45 mins by LC/MS analysis. The format is ADME, Microsome. The following applies: time < 50 min. The procedure, abridged: as §3
A short description of data set [13]: Metabolic stability in human liver microsomes assessed as half life preincubated for 5 mins followed by NADPH addition measured upto 45 mins by LC/MS analysis. In kind it is ADME, Microsome. The conditions noted are these: time < 50 min. The procedure, abridged:
as §3

Data set [14] can be described thus: Metabolic stability in rat liver microsomes assessed as intrinsic clearance preincubated for 5 mins followed by NADPH addition measured upto 45 mins by LC/MS analysis. In kind it is ADME, Microsome. The conditions noted are these: time < 50 min, read-out: CLH. A digest of the protocol:
as §3

A short description of data set [15]: Metabolic stability in human liver microsomes assessed as intrinsic clearance preincubated for 5 mins followed by NADPH addition measured upto 45 mins by LC/MS analysis. The format is ADME, Microsome. The conditions noted are these: time < 50 min, read-out: CLH. A digest of the protocol:
as §3

A short description of data set [16]: Metabolic stability in rat liver microsomes assessed as half life preincubated for 5 mins followed by NADPH addition measured upto 45 mins by LC/MS analysis. In kind it is ADME, Microsome. The following applies: time < 50 min. The procedure, abridged: as §3

On to `CCCCCc1ccc(-c2cccc(COc3ccc(F)c(C(N)=O)c3F)c2)cc1`, for which the MIC was above 128 µg/mL in data set [1], above 128 µg/mL in data set [2] and 0.125 µg/mL (≈ 0.305 µM) in data set [3].
Regarding `Cc1ccccc1-c1cccc(COc2ccc(F)c(C(N)=O)c2F)c1`, the MIC in data set [1] worked out at 1 µg/mL (≈ 2.83 µM); in data set [2] it was 1 µg/mL (≈ 2.83 µM); in data set [3], 0.25 µg/mL (≈ 0.707 µM).
On to `NC(=O)c1c(F)ccc(OCc2cccc(-c3ccc(C(F)(F)F)cc3Cl)c2)c1F`, for which the MIC in [1] turned out to be 0.25 µg/mL (≈ 0.566 µM); in data set [4], 0.031 µg/mL (≈ 0.0702 µM); in data set [2], 0.25 µg/mL (≈ 0.566 µM); in data set [5] it was 0.063 µg/mL (≈ 0.143 µM); in data set [3], 0.031 µg/mL (≈ 0.0702 µM); in [6] it was 0.063 µg/mL (≈ 0.143 µM).
For `CN[C@H](CC(C)C)C(=O)N[C@H]1C(=O)N[C@@H](CC(N)=O)C(=O)N[C@H]2C(=O)N[C@H]3C(=O)N[C@H](C(=O)N[C@H](C(=O)O)c4cc(O)cc(O)c4-c4cc3ccc4O)[C@H](O)c3ccc(c(Cl)c3)Oc3cc2cc(c3O[C@@H]2O[C@H](CO)[C@@H](O)[C@H](O)[C@H]2O[C@H]2C[C@](C)(N)[C@H](O)[C@H](C)O2)Oc2ccc(cc2Cl)[C@H]1O` [VANCOMYCIN], the MBC in data set [7] was found to be 1 µg/mL (≈ 0.69 µM); in data set [9], 0.5 µg/mL (≈ 0.345 µM). For the same molecule, the MIC was above 128 µg/mL in data set [8] and 1 µg/mL (≈ 0.69 µM) in data set [3].
Turning to `CC(C)(C)c1ccc(-c2cccc(COc3ccc(F)c(C(N)=O)c3F)c2)cc1`, the MIC in data set [1] was above 128 µg/mL; in data set [2], above 128 µg/mL; in data set [3], 2 µg/mL (≈ 5.06 µM).
Consider `N#Cc1ccc(-c2cccc(COc3ccc(F)c(C(N)=O)c3F)c2)cc1`, for which the MIC in data set [1], in [2] and in data set [3] was above 128 µg/mL in each case.
As for `COc1ccc(-c2cccc(COc3ccc(F)c(C(N)=O)c3F)c2)cc1`, the MIC was 2 µg/mL (≈ 5.41 µM) in [1], 1 µg/mL (≈ 2.71 µM) in data set [2] and 0.25 µg/mL (≈ 0.677 µM) in data set [3].
In the case of `CCn1cc(C(=O)O)c(=O)c2cc(F)c(N3CCNCC3)cc21` [NORFLOXACIN], in [10], the “fold change (FC)” value was determined as 128.
As to `NC(=O)c1c(F)ccc(OCc2cccc(-c3ccc(C(F)(F)F)cc3F)c2)c1F`, the figures for the minimum inhibitory concentration (MIC) in data set [1], in [2] and in data set [3] were 1 µg/mL (≈ 2.35 µM), 1 µg/mL (≈ 2.35 µM) and 0.063 µg/mL (≈ 0.148 µM), respectively.
As to `NC(=O)c1c(F)ccc(OCc2cccc(-c3ccc(Cl)cc3F)c2)c1F`, the MIC in data set [1] came out at 0.5 µg/mL (≈ 1.28 µM); in data set [4], 0.016 µg/mL (≈ 0.0408 µM); in data set [2] it was 0.5 µg/mL (≈ 1.28 µM); in [5] it was 0.031 µg/mL (≈ 0.0791 µM); in data set [3], 0.016 µg/mL (≈ 0.0408 µM); in data set [6], 0.016 µg/mL (≈ 0.0408 µM).
`COc1cc(C(F)(F)F)ccc1-c1cccc(COc2ccc(F)c(C(N)=O)c2F)c1`: the minimum inhibitory concentration (MIC) in data set [1] amounted to 1 µg/mL (≈ 2.29 µM); in data set [2], 1 µg/mL (≈ 2.29 µM); in data set [3] it was 0.063 µg/mL (≈ 0.144 µM).
On to `CCCCc1ccc(-c2cccc(COc3ccc(F)c(C(N)=O)c3F)c2)cc1`, for which the minimum inhibitory concentration (MIC) in data set [1] turned out to be 1 µg/mL (≈ 2.53 µM); in data set [2] it was 0.5 µg/mL (≈ 1.26 µM); in [3], 0.125 µg/mL (≈ 0.316 µM).
In the same order, the values of `NC(=O)c1c(F)ccc(OCc2cc(Cl)cc(-c3ccc(C(F)(F)F)cc3)c2)c1F` are above 128 µg/mL, above 128 µg/mL and 1 µg/mL (≈ 2.26 µM).
In the same order, the values of `NC(=O)c1c(F)ccc(OCc2cccc(-c3ccc(C(F)(F)F)c(Cl)c3)c2)c1F` are above 128 µg/mL, above 128 µg/mL and above 128 µg/mL.
For `NC(=O)c1c(F)ccc(OC(CO)c2cccc(-c3ccc(C(F)(F)F)cc3)c2)c1F` (centres undefined) the same measures were 8 µg/mL (≈ 18.3 µM), 4 µg/mL (≈ 9.15 µM) and 0.5 µg/mL (≈ 1.14 µM).
With `O=C(c1ccc(F)cc1)C1CCN(CCn2c(=O)[nH]c3ccccc3c2=O)CC1` [KETANSERIN], the CLint scaled in [11] amounted to 637 mL/min/kg; in data set [14], 171 mL/min/kg; in data set [15] it was 57.1 mL/min/kg. Besides, the half-life in data set [12] amounted to 8.57 min; in data set [13], 30.4 min; in [16], 14.5 min.
With `NC(=O)c1c(F)ccc(OCc2cccc(-c3ccc(Cl)cc3Cl)c2)c1F`, the results for the MIC in data set [1], in data set [2] and in [3] were 0.25 µg/mL (≈ 0.612 µM), 0.25 µg/mL (≈ 0.612 µM) and 0.031 µg/mL (≈ 0.0759 µM), respectively.
